This is a sample that favours compounds with a hit; in the whole collection about 0.77% have one here.
bIAP inh = blocks bovine intestinal alkaline phosphatase activity; 190,000 tested, under 10 active; purified bovine IAP, CDP-star luminescence, 30 min; inhibition, % at 20 µM; AID 1019;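 active = over 50% inhibition of intestinal alkaline phosphatase at 20 µM in the single-dose screen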
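Assay system: bovine IAP enzyme; medium: DEA buffer 100 mM, pH 9.8, with MgCl2 1.0 mM, ZnCl2 0.02 mM; doses: 20 µM single dose; incubation: enzyme reaction for 30 min at room temperature; detection: CDP-star luminescence signal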
bIAP act = increases bovine intestinal alkaline phosphatase activity; purified bovine IAP, CDP-star luminescence, 30 min; stronger effect = higher value; fold of DMSO-control signal, blank-subtracted; activation factor at 20 µM; 200,000 tested, 0.17% active; AID 1016;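 active = activation factor of 2 or more at 20 µM, a signal rise over negative controls twice the positive control's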
hIAP activ = human IAP activation | activation factor at 10 µM | 330,000 tested, 0.16% active | purified human IAP, CDP-Star luminescence, 30 min; stronger effect = higher value; 1 = vehicle-only enzyme, 0 = enzyme-free background;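 active = activation factor of the enzyme at least 2-fold when tested at 20 µM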
Target sequence (P09923 whole entry, looked up): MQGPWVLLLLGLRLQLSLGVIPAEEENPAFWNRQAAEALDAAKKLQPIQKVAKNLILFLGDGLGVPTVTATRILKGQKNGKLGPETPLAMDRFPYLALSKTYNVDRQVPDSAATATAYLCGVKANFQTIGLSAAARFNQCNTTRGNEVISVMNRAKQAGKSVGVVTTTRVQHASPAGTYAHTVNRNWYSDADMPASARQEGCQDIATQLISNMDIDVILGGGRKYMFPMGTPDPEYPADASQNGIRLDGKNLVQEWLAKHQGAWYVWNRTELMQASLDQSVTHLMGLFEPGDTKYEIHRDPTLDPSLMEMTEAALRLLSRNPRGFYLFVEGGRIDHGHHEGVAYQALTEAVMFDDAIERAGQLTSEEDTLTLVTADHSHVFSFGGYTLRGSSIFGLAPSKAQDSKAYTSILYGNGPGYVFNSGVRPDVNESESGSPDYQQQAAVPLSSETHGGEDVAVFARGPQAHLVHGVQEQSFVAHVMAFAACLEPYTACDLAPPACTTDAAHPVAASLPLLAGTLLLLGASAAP
hIAP inh = human IAP inhibition. P09923. purified IAP, CDP-Star luminescence, 30 min. inhibition, % at 10 µM. 330,000 tested, 0.12% active;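 active = inhibition reaching a set limit with compound at 10 µM in the primary screen, cut at about 35% in these data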;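 also: plate controls were DMSO wells with enzyme for no effect and no-enzyme buffer wells for full effect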
mIAP inh = blocks mouse intestinal alkaline phosphatase. purified mouse IAP, CDP-Star luminescence, 30 min. inhibition, % at 10 µM. 330,000 tested, 0.2% active;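 active = inhibition of at least 40% at 10 µM in the primary screen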;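 also: plate controls were DMSO with enzyme for no effect and no enzyme wells for full effect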
mIAP activ = increases mouse intestinal alkaline phosphatase activity | activation factor at 10 µM | 330,000 tested, 0.24% active | muIAP, CDP-Star luminescence, 30 min; stronger effect = higher value; 1 = vehicle-only enzyme signal, 0 = enzyme-free wells | AID 2805;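 active = activation factor of at least 2 at 20 µM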
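Assay system: mouse IAP enzyme; reagent: chemiluminescent substrate CDP-Star; dosing: test compounds delivered from DMSO solution; schedule: 30 min at room temperature; measured by: luminescence from enzymatic CDP-Star hydrolysis; controls: DMSO-only wells and no-enzyme negative control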
hIAP act conf = human IAP activation confirmation; 880 tested, 10% active; activation (%Activity, negative = activation), % at 8.3 µM; shares compounds with hIAP activ; AID 434926; purified IAP, CDP-Star luminescence, 30 min; stronger effect = lower value;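 active = at least twofold enzyme activation in any of six single-dose repeats, which the averaged readout prints as negative percent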
Numbers without * were called inactive; . = no result shown.

SMILES	bIAP inh	bIAP act	hIAP activ	hIAP inh	mIAP inh	mIAP activ	hIAP act conf
COC(=O)c1ccccc1NC(=O)CSc1nc(N)cc(N)n1	2.8	1	0.971	2.9	-4.0	1.04	.
Cc1ccc(S(=O)(=O)Nc2nc3ccccc3nc2NCc2ccco2)cc1	4.8	1	2.12*	-111.6	4.3	0.957	19.1
N#Cc1c(-c2ccccc2)nc(N2CCOCC2)[nH]c1=O	7.8	0.9	0.616	38.4*	-3.7	1.04	27.5
O=S(=O)(Nc1cc(Sc2ncn[nH]2)c(O)c2ccccc12)c1ccccc1	2.4	1	1.08	-8.3	6.6	0.934	.
CC1CCN(C(=O)COC(=O)CNC(=O)C23CC4CC(CC(C4)C2)C3)CC1	.	.	0.949	5.1	-1.4	1.01	.
CC[n+]1c(/C=C/c2c[nH]c3ccccc23)ccc2cc(C)ccc21	29.9	0.7	0.636	36.4*	31.0	0.69	-85.7*
CC(=O)NNc1ncnc2c1cnn2-c1ccc(C)c(C)c1	-48.8	1.5	2.48*	-147.7	14.5	0.855	-77.6
Cc1c(Br)c([N+](=O)[O-])nn1C(C)C(=O)NCc1cccnc1 (stereo not given)	1.3	1	0.829	17.1	1.7	0.983	.
Cc1cc(C(=O)NNC(=O)COc2ccccc2Cl)n[nH]1	.	.	3.14*	-213.7	11.7	0.883	8.0
Nc1ncc(Br)cc1S(=O)(=O)N1CCCCCC1	.	.	0.998	0.2	8.4	0.916	.
Cc1ccc(-c2nc3cccnc3s2)cc1NS(=O)(=O)c1cccs1	10.5	0.9	1.03	-2.8	15.0	0.85	.
Cc1ccc(S(=O)(=O)NC(CC(C)C)C(=O)Nc2ccncc2)cc1 (stereo not given)	.	.	1.02	-1.9	-8.9	1.09	.
CC(C)NC(=O)Nc1ccc2c(c1)C(=O)N([C@H](C)CO)C[C@H](C)[C@@H](CN(C)S(=O)(=O)c1cccs1)O2	.	.	0.978	2.2	-41.8	1.42	.
CN(CCCC(=O)O)c1ccc(N=Nc2ccc([N+](=O)[O-])cc2)cc1	.	.	0.527	47.3*	37.8	0.622	23.7
CCOC(=O)C1CCCN(C(=S)NC(=O)/C=C/c2ccc(F)cc2)C1 (stereo not given)	.	.	0.614	38.6*	-0.3	1	1.7
Cc1cc(F)ccc1S(=O)(=O)Nc1ccccc1C(=O)Nc1ncn[nH]1	-60.9	1.6	1.09	-8.9	7.4	0.926	.
Cn1nnnc1SCC(=O)Nc1ccccc1-c1ccccc1	9.4	0.9	0.624	37.6*	7.5	0.925	-2.2
Cc1cc(O)c(-c2cc(C(=O)NCCc3ccc(S(N)(=O)=O)cc3)[nH]n2)cc1C	.	.	2.23*	-123.2	22.5	0.775	5.1
CCC(OC(=O)C1=Cc2ccccc2OC1)C(=O)NC1CCCC1 (stereo not given)	8.7	0.9	0.339	66.1*	3.1	0.969	-52.5*
COc1cccc(/C=N/c2sc(Cc3ccccc3)c(C)c2C(N)=O)c1O	-2.6	1	1.09	-9.3	11.3	0.887	.
COc1ccc(CCNC(=O)c2cc(-c3cc(Cl)ccc3O)n[nH]2)cc1OC	.	.	2.33*	-133.6	-79.6	1.8	-46.2
O=[N+]([O-])c1cccc(-c2nnn(C34CC5CC(CC(C5)C3)C4)n2)c1	4.8	1	0.903	9.7	6.2	0.938	.
CS(=O)(=O)N1CCN(C(=O)c2cc(-c3ccncc3)nc3ccc(Cl)cc23)CC1	-2.1	1	2.45*	-145.2	1.3	0.987	7.6
O=C(N/N=C/c1ccncc1)c1nc2ccccc2c(=O)[nH]1	.	.	2.7*	-170.2	-18.7	1.19	7.3
O=C(Cc1cccc2ccccc12)N/N=C/c1ccc(F)cc1	4.3	1	0.965	3.5	-2.7	1.03	.
SMILES	bIAP inh	bIAP act	hIAP activ	hIAP inh	mIAP inh	mIAP activ	hIAP act conf
O=S(=O)(c1ccccc1)N1CCCC1c1cccs1 (stereo not given)	.	.	0.47	53.0*	5.3	0.947	-171.6*
CC(C)c1ccc(S(=O)(=O)Nc2ccc(O)c(Sc3ncn[nH]3)c2)cc1	.	.	1.69	-68.9	34.7	0.653	.
O=C(Nc1ccc(NC(=O)c2ccc(Cl)c(S(=O)(=O)N3CCOCC3)c2)cc1)c1ccccc1	.	.	1.15	-15.1	-5.7	1.06	.
O=C(CN1CCN(C(=O)C2COc3ccccc3O2)CC1)Nc1ccccc1 (stereo not given)	.	.	0.601	39.9*	8.9	0.911	-9.0
COc1cccc(-c2c(C(=O)N/N=C(\C)c3cccnc3)nnn2-c2nonc2N)c1	.	.	0.918	8.2	4.4	0.956	.
C=CCN1C(=O)/C(=C\C=C2\N(C)c3ccccc3C2(C)C)SC1=S	14.0	0.9	0.544	45.6*	38.5	0.615	-267.3*
C[C@H](CO)N1C[C@H](C)[C@@H](CN(C)S(=O)(=O)c2ccccc2)Oc2ccc(NC(=O)C3CC3)cc2C1=O	.	.	1.32	-32.3	-2.9	1.03	.
NS(=O)(=O)c1ccc(-c2ccc(C=O)o2)cc1	-4.1	1	0.864	13.6	26.9	0.731	.
CC1CCCN(C(C(=O)Nc2ccc3c(c2)OCCO3)c2ccccc2)C1 (stereo not given)	-13.2	1.1	0.999	0.1	-22.0	1.22	.
CCOc1c(Br)cc(/C=C(\C#N)C(=O)NC2CC2)cc1OC	.	.	0.594	40.6*	1.2	0.988	5.1
COc1cccc(CN2CCC(n3nccc3NC(=O)CCCc3ccccc3)CC2)c1	.	.	3.28*	-228.4	-66.1	1.66	-17.4
Cc1ccc2oc(C(=O)N3CCCCCC3)c(C)c2c1	.	.	0.544	45.6*	-1.1	1.01	2.3
COc1ccc(-n2ccn(CC(=O)Nc3ccc(OC)cc3OC)c(=O)c2=O)cc1	.	.	0.562	43.8*	-1.3	1.01	-0.5
COc1ccc(CNC(=O)CN(C(=O)CCC(=O)Nc2nccs2)c2ccccc2C)cc1	.	.	0.938	6.2	3.8	0.962	.
COc1ccc(NC(=O)CC(c2ccco2)C(C)C)cc1 (stereo not given)	.	.	1.03	-2.7	-6.1	1.06	.
COc1ccc(-c2c(C)n([O-])c3c([n+]2=O)CCCC3)cc1	1.3	1	2.22*	-122.1	0.6	0.994	5.5
COc1ccc2[nH]cc(C(=O)CN3CCCC(C)(C)C3)c2c1	.	.	0.992	0.8	-5.7	1.06	.
CCOC(=O)c1[nH]c2ccccc2c1NC(=O)c1ccc(S(=O)(=O)N2CCCC2)cc1	-12.6	1.1	1.04	-4.4	9.8	0.902	.
O=c1c2c(-c3cccs3)csc2ncn1-c1ccc(Br)cc1	5.8	0.9	0.39	61.0*	13.6	0.864	-112.5*
COc1cc(/C=C/C(=O)OCC(=O)NC(=O)NC2CCCCC2)ccc1OC(F)F	.	.	0.649	35.1*	4.6	0.954	78.7
COc1ccc(CC(=O)Nc2sc3c(c2C#N)CC(C)(C)NC3(C)C)cc1OC	.	.	1.16	-16.3	-6.8	1.07	.
Cc1ccc(OCC(=O)NNC(=O)c2cc(C)[nH]n2)cc1	-2.1	1	0.897	10.3	15.4	0.846	.
CCOc1ccc(NC(=O)CC2C(=O)NCCN2C(=O)c2ccc(Cl)cc2)cc1 (stereo not given)	-4.0	1	1.1	-10.2	-4.0	1.04	.
